Screening results (PubChem BioAssay)
HTR2A ag: mouse HTR2A agonism via beta-arrestin recruitment | activation, % at 7.6 µM | actives 0.66% (n = 360,000) | AID 624169 | CHO-K1 mHTR2A beta-arrestin complementation, luminescence; percent of 30 µM serotonin response;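 active = activation above a run cutoff, the mean activation of all tested compounds plus 3 SD, cut at about 14% in these data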;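 note: 0% = plate median of compound wells and 100% = 30 µM serotonin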
VIM-2 inh: inhibitors of Pseudomonas aeruginosa VIM-2 metallo-beta-lactamase | purified VIM-2, nitrocefin hydrolysis, epi-absorbance fluorescence | inhibition, % at 5.6 µM | actives 0.89% (n = 290,000) | AID 1527;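 active = inhibition above the mean of all tested compounds plus 3 SD, cutoff set per screening run, cut at about 7.5% in these data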;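 note: red hydrolysis product quenches plate fluorescence so inhibitors raise well fluorescence; 0% = enzyme with DMSO and 100% = DMSO without enzyme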
IMP-1 inh: blocks Pseudomonas aeruginosa IMP-1 metallo-beta-lactamase; inhibition, % at 5.6 µM; AID 1556; actives 0.45% (n = 290,000); purified IMP-1, nitrocefin hydrolysis, epi-absorbance fluorescence;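 active = inhibition above the mean plus 3 SD of all compounds in the same screening run, cut at about 4.5% in these data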;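 note: 0% = IMP-1 with DMSO and 100% = DMSO wells lacking enzyme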
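System: purified IMP-1 / Input: IMP-1 dispensed at 0.2 nM / Medium: 50 mM HEPES pH 7.1, 50 µM ZnSO4, 0.05% Brij 35 / Timing: 15 min enzyme–compound preincubation, then 25 min nitrocefin reaction, 25 °C / Technique: plate fluorescence quenching by hydrolysis product, ex 480/em 530 nm / Repeats: singlicate testing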
dFosB act: mouse delta FosB homodimer activation. P13346. purified delta FosB, TAMRA-CDK5 oligo fluorescence polarization; percent of positive-control signal above neutral wells. activation, % at 25 µM. actives 0.99% (n = 340,000). AID 493131;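 active = mean activation above about 17%, with every replicate also reaching it, limit read from the data, passing the limit was not always enough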
Target sequence (P13346 whole entry, looked up): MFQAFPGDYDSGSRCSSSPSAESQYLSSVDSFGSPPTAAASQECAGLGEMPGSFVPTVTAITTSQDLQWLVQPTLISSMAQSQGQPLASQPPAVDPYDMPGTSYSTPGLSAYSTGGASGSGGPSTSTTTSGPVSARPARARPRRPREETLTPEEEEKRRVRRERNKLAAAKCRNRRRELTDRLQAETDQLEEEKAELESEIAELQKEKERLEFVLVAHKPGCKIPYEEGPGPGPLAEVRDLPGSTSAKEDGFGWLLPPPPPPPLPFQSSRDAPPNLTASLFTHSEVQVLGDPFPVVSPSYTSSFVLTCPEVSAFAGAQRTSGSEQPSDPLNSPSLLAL
MOR ag counter: activates human mu opioid receptor in HTR2A counterscreen. U2OS OPRM1 beta-arrestin PathHunter, luminescence; DMSO 0%, DAMGO 9.3 µM 100%. activation, % at 9.3 µM. shares compounds with HTR2A ag. AID 624380. actives 5.3% (n = 2,300);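 active = mean activation above the mean of DMSO-only wells plus 3 SD, cut at about 0.5% in these data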
HTR2A ag conf: mouse HTR2A agonism confirmed | shares compounds with HTR2A ag | CHO-K1 PathHunter beta-arrestin recruitment, luminescence; DMSO 0%, 30 µM serotonin 100% | activation, % at 7.6 µM | actives 19% (n = 2,300) | AID 624381;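 active = mean activation across triplicates above the hit threshold derived in the original primary screen, cut at about 15% in these data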
An asterisk follows results filed as active. Rows were chosen to be rich in hits. Some 2.5% of all compounds tested hit in one or more screens of this group.

Cc1ccc(C2=NS(=O)(=O)N(C)C(C(=O)N3CCOCC3)=C2)cc1 was read as HTR2A ag 2, VIM-2 inh -3, IMP-1 inh -4 and dFosB act 0.
Screening O=C(NC1CC1)c1cccc(NC(=O)C2CCN(S(=O)(=O)c3ccccc3C(F)(F)F)CC2)c1 returned HTR2A ag -7.
For CC1Sc2ccc(S(=O)(=O)CCC(=O)NCc3ccc(Cl)cc3)cc2NC1=O (stereo not drawn) the results were HTR2A ag -3, VIM-2 inh 1, IMP-1 inh 1 and dFosB act -8.
N#Cc1c(N)nc(SCc2ccccc2)c(C#N)c1-c1ccco1 was read as HTR2A ag 15*, VIM-2 inh -3, IMP-1 inh -3, dFosB act -28, MOR ag counter 0 and HTR2A ag conf -3.
N[C@H]1C(O)O[C@H](CO)[C@@H](O)[C@@H]1O (stereo partly drawn) was read as HTR2A ag 2 and dFosB act 7.
`COc1ccc(C(CNC(=O)CCNS(=O)(=O)c2ccccc2)N2CCOCC2)cc1` (stereo not drawn) gave HTR2A ag -2.
Screening Nc1nc(F)nc2c1ncn2[C@@H]1O[C@H](CO)[C@@H](O)[C@H]1O returned HTR2A ag 20*, dFosB act 3, MOR ag counter 0.9* and HTR2A ag conf 11.
For O=C(C1CCN(CCCc2ccccc2)CC1)N1CCCCC1 the results were HTR2A ag 20*, VIM-2 inh -1, IMP-1 inh -1, dFosB act -1, MOR ag counter -1 and HTR2A ag conf 45*.
For CCS(=O)(=O)c1nc(S(=O)(=O)c2ccc(C)cc2)c(N2CCCCCC2)s1 the results were HTR2A ag 15*, MOR ag counter -1 and HTR2A ag conf -4.
`O=C(Cn1nc(-c2cccc([N+](=O)[O-])c2)c2ccccc2c1=O)NCC1CCCO1` (stereo not drawn) gave HTR2A ag 1, VIM-2 inh 0, IMP-1 inh -1 and dFosB act 2.
`COc1ccc(OC)c2c(=O)cc(C(=O)O)[nH]c12` gave HTR2A ag 7, VIM-2 inh -2 and IMP-1 inh -5.
CCOC(=O)C1CCN(C(=O)Nc2ccccc2Cl)CC1 was read as HTR2A ag 15*, VIM-2 inh 0, IMP-1 inh 0, dFosB act 1, MOR ag counter -1 and HTR2A ag conf -1.
For CC(C)NC(=O)C1(C)CCN1C(=O)c1ccc(F)c(Cl)c1 (stereo not drawn) the results were HTR2A ag 15*, MOR ag counter -1 and HTR2A ag conf -4.
For COCC1CCCCN1C(=O)c1cc(COc2ccc3ncccc3c2)on1 (stereo not drawn) the results were HTR2A ag 20*, VIM-2 inh 2, IMP-1 inh 0, dFosB act -12, MOR ag counter 0 and HTR2A ag conf 0.
Screening FC(F)(F)c1ccccc1NC(=S)NC1CCN(Cc2ccccc2)CC1 returned HTR2A ag 17*, VIM-2 inh 0, IMP-1 inh -1, dFosB act -7, MOR ag counter -1 and HTR2A ag conf -5.
